Reference: PMC3845662 (Analytical chemistry, 2013)
Values joined by “and” are separate entries in the source; they are usually repeats but may differ in a detail not shown here. Equal entries are not always repeated.

Experiments:
Hsp70-Bag3 complex [1] = biological target: T1, Hsp70-Bag3 complex (Homo sapiens, UniProt P0DMV8); assay: CE-LIF screen / dose response for inhibition of the Hsp70-Bag3 interaction; format: binding; conditions: for classification from electropherogram (artifact): 20 μM compound; for hit in CE screen, reconfirmed with repurchased compound by DRC: primary screen 20 μM, repurchased compound dose response
Summary of the method: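 Incubated ≥15 min at ambient temperature with dry-spotted compound; unlabelled Hsp70 as positive control. Coated capillary, 10 cm, 25 °C, pH 7.5 phosphate/Tween buffer, 500 V/cm. LIF bound/free peak-area ratio; screen hits ≥3 SD.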

Hsp70 = conditions: cited from earlier work
Hsp70-Bag3 complex [2] = biological target: T1, Hsp70-Bag3 complex; assay: Flow cytometry protein interaction assay; format: binding; conditions: for cross-test of CE hit by DRC in FCPIA: repurchased compound, dose response; for result in original FCPIA screen: single concentration 20 μM, hit = inhibition ≥ 3 SD from negative controls
Summary of the method: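 Biotinylated Hsp70 was immobilised on streptavidin polystyrene beads for 1 h, then mixed with Alexa Fluor 488-labelled Bag3 (30 nM final) and compound or DMSO. Unlabelled Hsp70 served as positive control. After 15 min, median bead-associated fluorescence was read by flow cytometry. Screen used 20 μM; hits ≥3 SD from negative controls.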

[3] = 0.5 μM Hsp70–488 and 0.5 μM Bag3

T1 sequence (P0DMV8 whole entry, one chain of several): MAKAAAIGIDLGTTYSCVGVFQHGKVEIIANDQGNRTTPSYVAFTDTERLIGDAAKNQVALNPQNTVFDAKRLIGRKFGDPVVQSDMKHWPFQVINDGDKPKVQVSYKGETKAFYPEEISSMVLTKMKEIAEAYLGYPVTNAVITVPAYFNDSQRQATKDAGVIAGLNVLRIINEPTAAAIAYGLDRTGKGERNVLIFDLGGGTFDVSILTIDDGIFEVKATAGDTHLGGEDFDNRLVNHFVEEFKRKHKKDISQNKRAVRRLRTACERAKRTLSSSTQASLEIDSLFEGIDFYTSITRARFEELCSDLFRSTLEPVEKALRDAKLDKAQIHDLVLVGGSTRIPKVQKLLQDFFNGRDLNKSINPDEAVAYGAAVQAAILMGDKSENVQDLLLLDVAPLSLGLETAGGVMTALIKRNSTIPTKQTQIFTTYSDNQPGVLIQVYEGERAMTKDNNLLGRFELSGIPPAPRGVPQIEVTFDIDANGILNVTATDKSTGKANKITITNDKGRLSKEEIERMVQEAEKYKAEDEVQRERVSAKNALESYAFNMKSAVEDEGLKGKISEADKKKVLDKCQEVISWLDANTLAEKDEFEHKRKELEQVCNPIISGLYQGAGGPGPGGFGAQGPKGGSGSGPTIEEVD

Compound	classification from electropherogram (artifact) (Hsp70-Bag3 complex [1]; [3])	hit in CE screen, reconfirmed with repurchased compound by DRC (Hsp70-Bag3 complex [1])	cross-test of CE hit by DRC in FCPIA (Hsp70-Bag3 complex [2])	result in original FCPIA screen (Hsp70-Bag3 complex [2])	other results
Oc1cc2c(cc1O)C1c3ccc(O)c(O)c3OCC1(O)C2 (centres unmarked) [haematoxylin]	identified as an aggregator	–	–	–	–
unlabeled Hsp70: unlabeled recombinant human Hsp70 (HSPA1) used as competitor and positive control	–	–	–	–	IC50 (decrease of bound to free peak area ratio) (Hsp70-Bag3 complex [1]; 0.5 μM Hsp70–488 and 0.5 μM Bag3 with increasing unlabeled Hsp70): 240 ± 3 nM and 240 nM
O=c1c(O)c(-c2cc(O)c(O)c(O)c2)oc2cc(O)cc(O)c12 [myricetin]	–	found by CE	reconfirmed by FCPIA	missed in the original FCPIA screen	known modulator of Hsp70 (Hsp70): known modulators of Hsp70
CC1=C(O)C(=O)C=C2C1=CC=C1[C@@]2(C)CC[C@@]2(C)[C@@H]3C[C@](C)(C(=O)O)CC[C@]3(C)CC[C@]12C [celastrol]	–	found by CE	reconfirmed by FCPIA	missed in the original FCPIA screen	–
O=C(O[C@@H]1Cc2c(O)cc(O)cc2O[C@@H]1c1cc(O)c(O)c(O)c1)c1cc(O)c(O)c(O)c1 [Epigallocatechin gallate]	–	–	–	–	classification from electropherogram (Hsp70-Bag3 complex [1]; 15 μM compound, 0.5 μM Hsp70–488 and 0.5 μM Bag3): confirmed PPI inhibitor
O=C(O)CN(CC(=O)O)Cc1cc2c(cc1O)Oc1cc(O)c(CN(CC(=O)O)CC(=O)O)cc1C21OC(=O)c2ccccc21 [calcein]	identified as a fluorescent compound that interferes with detection of free Hsp70–488	–	–	–	–
